Assay results published in ChEMBL document CHEMBL3804761, “Synthesis of a stable and orally bioavailable englerin analogue” (Bioorg Med Chem Lett, 2016).

Assays:
Assay type in all cases: functional
[1] = Growth inhibition of human PC3 cells assessed as cell growth at 10 uM incubated for 48 hrs by sulforhodamine B assay relative to control; settings: PC-3, 48 h, read-out: Activity
How it was run: (§1)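 Run in the standard NCI 60-cell-line screen. Cells were exposed to drug for two days, and the read-out was sulforhodamine B staining. Compound was tested at a single final concentration of 10 µM in every line, and results are reported as growth percent.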

[2] = Growth inhibition of human UACC62 cells incubated for 48 hrs by sulforhodamine B assay; settings: UACC-62, 48 h
How it was run: (§2)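 Tested in the standard NCI 60-cell-line protocol with two-day drug exposure and a sulforhodamine B endpoint. Compounds were first screened at a single final concentration of 10 µM, reported as growth percent. They were then run as five 10-fold dilutions starting from a high concentration of 100 µM to give dose-response curves.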

KM12 = assay: Growth inhibition of human KM12 cells incubated for 48 hrs by sulforhodamine B assay; settings: KM12, 48 h
How it was run: (§3)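 NCI 60-cell-line panel, standard protocol. Cells exposed to compound for two days, growth read by sulforhodamine B staining. Tested at five 10-fold dilutions, top concentration 100 µM, to give dose-response curves.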

[3] = Growth inhibition of human HOP92 cells incubated for 48 hrs by sulforhodamine B assay; settings: HOP-92, 48 h; how it was run: as §3
[4] = Growth inhibition of human HCT15 cells incubated for 48 hrs by sulforhodamine B assay; settings: HCT-15, 48 h; how it was run: as §3
[5] = Growth inhibition of human SNB19 cells assessed as cell growth at 10 uM incubated for 48 hrs by sulforhodamine B assay relative to control; settings: SNB-19, 48 h, read-out: Activity; how it was run: as §1
[6] = Growth inhibition of human DU145 cells assessed as cell growth at 10 uM incubated for 48 hrs by sulforhodamine B assay relative to control; settings: DU-145, 48 h, read-out: Activity; how it was run: as §1
[7] = Growth inhibition of human SW620 cells assessed as cell growth at 10 uM incubated for 48 hrs by sulforhodamine B assay relative to control; settings: SW-620, 48 h, read-out: Activity; how it was run: as §1
K562 = assay: Growth inhibition of human K562 cells incubated for 48 hrs by sulforhodamine B assay; settings: K562, 48 h; how it was run: as §3
[8] = Growth inhibition of human UO31 cells incubated for 48 hrs by sulforhodamine B assay; settings: UO-31, 48 h; how it was run: as §2
[9] = Growth inhibition of human HCT116 cells incubated for 48 hrs by sulforhodamine B assay; settings: HCT-116, 48 h; how it was run: as §3
[10] = Growth inhibition of human SF268 cells assessed as cell growth at 10 uM incubated for 48 hrs by sulforhodamine B assay relative to control; settings: SF-268, 48 h, read-out: Activity; how it was run: as §1
M14 = assay: Growth inhibition of human M14 cells assessed as cell growth at 10 uM incubated for 48 hrs by sulforhodamine B assay relative to control; settings: M14, 48 h, read-out: Activity; how it was run: as §1
NCI-H522 = assay: Growth inhibition of human NCI-H522 cells assessed as cell growth at 10 uM incubated for 48 hrs by sulforhodamine B assay relative to control; settings: NCI-H522, 48 h, read-out: Activity; how it was run: as §1
SK-MEL-28 = assay: Growth inhibition of human SK-MEL-28 cells incubated for 48 hrs by sulforhodamine B assay; settings: SK-MEL-28, 48 h; how it was run: as §3
NCI-H460 = assay: Growth inhibition of human NCI-H460 cells incubated for 48 hrs by sulforhodamine B assay; settings: NCI-H460, 48 h; how it was run: as §3
[11] = Growth inhibition of human OVCAR3 cells incubated for 48 hrs by sulforhodamine B assay; settings: OVCAR-3, 48 h; how it was run: as §3
ACHN [12] = assay: Growth inhibition of human ACHN cells incubated for 48 hrs by sulforhodamine B assay; how it was run: as §3
ACHN [13] = assay: Growth inhibition of human ACHN cells assessed as cell growth at 10 uM incubated for 48 hrs by sulforhodamine B assay relative to control; settings: read-out: Activity; how it was run: as §1
SK-MEL-5 = assay: Growth inhibition of human SK-MEL-5 cells assessed as cell growth at 10 uM incubated for 48 hrs by sulforhodamine B assay relative to control; settings: SK-MEL-5, 48 h, read-out: Activity; how it was run: as §1
A498 = assay: Growth inhibition of human A498 cells incubated for 48 hrs by sulforhodamine B assay; settings: A498, 48 h
[14] = Growth inhibition of human MOLT4 cells incubated for 48 hrs by sulforhodamine B assay; settings: MOLT-4, 48 h; how it was run: as §3
786-0 = assay: Growth inhibition of human 786-0 cells incubated for 48 hrs by sulforhodamine B assay; settings: 786-0, 48 h; how it was run: as §3
NCI/ADR-RES = assay: Growth inhibition of human NCI/ADR-RES cells incubated for 48 hrs by sulforhodamine B assay; how it was run: as §3
[15] = Growth inhibition of human HCC2998 cells incubated for 48 hrs by sulforhodamine B assay; settings: HCC 2998, 48 h; how it was run: as §3
[16] = Growth inhibition of human HL-60(TB) cells assessed as cell growth at 10 uM incubated for 48 hrs by sulforhodamine B assay relative to control; settings: HL-60, 48 h, read-out: Activity
How it was run: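 Single-dose screen in the NCI 60-cell-line panel at one final concentration of 10 µM. Two-day drug exposure with a sulforhodamine B endpoint. Values are growth percent for each cell line.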

[17] = Growth inhibition of human OVCAR5 cells assessed as cell growth at 10 uM incubated for 48 hrs by sulforhodamine B assay relative to control; settings: OVCAR-5, 48 h, read-out: Activity; how it was run: as §1
[18] = Growth inhibition of human RXF393 cells assessed as cell growth at 10 uM incubated for 48 hrs by sulforhodamine B assay relative to control; settings: RXF 393, 48 h, read-out: Activity; how it was run: as §1
[19] = Growth inhibition of human COLO205 cells incubated for 48 hrs by sulforhodamine B assay; settings: COLO 205, 48 h; how it was run: as §3
[20] = read-out: pLC50 (the source's name) (converted)

`CC(C)[C@@]12C[C@@H](NC(=O)CO)[C@@](C)(O1)[C@@H]1CC[C@@H](C)[C@H]1[C@@H]2OC(=O)c1ccc2ccccc2c1` showed a growth at 10 µM [1] of 66.9%, a GI50 [2] of 13.5 µM and an LC50 (lethal concentration, 50% net cell kill) [2] of 55 µM. It also gave a TGI ([2]; read-out: pTGI (converted)) of 26.9 µM, a GI50 (KM12) of 17.4 µM and an LC50 (KM12) of 61.7 µM. For the same compound, the TGI (KM12; read-out: pTGI (converted)) was 32.4 µM, the GI50 [3] was 9.33 µM and the LC50 [3] was 52.5 µM. For the same compound, the TGI ([3]; read-out: pTGI (converted)) was 22.9 µM, the GI50 [4] was 16.6 µM and the LC50 [4] was 61.7 µM. For the same compound, the TGI ([4]; read-out: pTGI (converted)) was 31.6 µM, the growth at 10 µM [5] was 97.2% and the growth at 10 µM [6] was 98.4%. For the same compound, the growth at 10 µM [7] was 96.2%, the GI50 (K562) was 19.5 µM and the CC50 (K562; [20]) was 95.5 µM. It also gave a TGI (K562; read-out: pTGI (converted)) of 42.7 µM, a GI50 [8] of 11.5 µM and a CC50 [8, 20] of 50.1 µM. For the same compound, the TGI ([8]; read-out: pTGI (converted)) was 24 µM, the GI50 [9] was 14.1 µM and the LC50 [9] was 53.7 µM. For the same compound, the TGI ([9]; read-out: pTGI (converted)) was 27.5 µM, the growth at 10 µM [10] was 79% and the growth at 10 µM (M14) was 95.2%. For the same compound, the growth at 10 µM (NCI-H522) was 77.7%, the GI50 (SK-MEL-28) was 16.6 µM and the LC50 (SK-MEL-28) was 57.5 µM. It also gave a TGI (SK-MEL-28; read-out: pTGI (converted)) of 30.9 µM, a GI50 (NCI-H460) of 20.4 µM and a CC50 (NCI-H460; [20]) of 79.4 µM. It also gave a TGI (NCI-H460; read-out: pTGI (converted)) of 40.7 µM, a GI50 [11] of 17 µM and an LC50 [11] of 57.5 µM. The TGI ([11]; read-out: pTGI (converted)) was 30.9 µM, the GI50 (ACHN [12]) was 5.37 µM and the LC50 (concentration killing 50% of cells) (ACHN [12]) was 42.7 µM. For the same compound, the TGI (ACHN [12]; read-out: pTGI (converted)) was 17 µM, the growth at 10 µM (ACHN [13]) was 8.4% and the growth at 10 µM (SK-MEL-5) was 93.5%. It also gave an LC50 (A498) of 29.5 µM, a GI50 (A498; read-out: GI50) of 1.62 µM and a GI50 (A498; read-out: pGI50 (converted)) of 1.62 µM. It also gave a TGI (A498; read-out: pTGI (converted)) of 6.31 µM, a GI50 [14] of 18.6 µM and an LC50 [14] of 89.1 µM. The TGI ([14]; read-out: pTGI (converted)) was 40.7 µM, the GI50 (786-0) was 13.8 µM and the LC50 (786-0) was 56.2 µM. The TGI (786-0; read-out: pTGI (converted)) was 28.2 µM, the GI50 (NCI/ADR-RES) was 11 µM and the LC50 (NCI/ADR-RES) was 57.5 µM. For the same compound, the TGI (NCI/ADR-RES; read-out: pTGI (converted)) was 25.1 µM, the GI50 [15] was 15.8 µM and the LC50 [15] was 57.5 µM. The TGI ([15]; read-out: pTGI (converted)) was 30.2 µM, the growth at 10 µM [16] was 99.3% and the growth at 10 µM [17] was 84.5%. It also gave a growth at 10 µM [18] of 61.6%, a GI50 [19] of 19.1 µM and a CC50 [19, 20] of 61.7 µM. For the same compound, the TGI ([19]; read-out: pTGI (converted)) was 34.7 µM.
